Tests used:
[1] = system: Human immunodeficiency virus 1; assay: Antiviral activity against HIV1 3B infected in human MT2 cells assessed as inhibition of p24 production after 4 days by ELISA; assay type: functional, organism-based
[2] = Inhibition of HIV1 gp41 assessed as gp41-six-helix bundle formation after 30 mins by sandwich ELISA; parameters: species or system Human immunodeficiency virus 1
In short: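 N36 peptide (2 µM) preincubated with graded compound concentrations at 37 °C for 30 min, then C34 (2 µM) added for another 30 min at 37 °C. Mixture captured on plates coated with anti-6-HB rabbit IgG (10 µg/mL); detected with mAb NC-1, biotinylated anti-mouse IgG, SA-HRP, TMB; A450. Percent inhibition calculated; triplicate.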

[3] = Selectivity index, ratio of CC50 for human MT2 cells to EC50 for HIV1 3B; assay type: toxicity, cell-based; conditions: read-out: Ratio CC50/EC50
In short: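 Ratio CC50/EC50, CC50 from XTT cytotoxicity in MT-2 cells over 4 days and EC50 from p24 inhibition in HIV-1 IIIB-infected MT-2 cells at day 4.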

[4] = Cytotoxicity against human MT2 cells after 4 days using XTT assay; assay type: cell-based
In short: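 MT-2 cells (5×10^5/mL) mixed with equal volume of graded compound concentrations, 37 °C for 4 days; XTT (1 mg/mL) containing 0.02 µM PMS added, A450 read after 4 h. CC50 calculated by CalcuSyn; triplicate, mean ± SD.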

[5] = Human immunodeficiency virus 1, 3B, MT2, 96 h, read-out: EC50

Structure (SMILES) | EC50 [1, 5] | IC50 ([2]; read-out: IC50) | selectivity ratio [3] | CC50 at 96 h [4] | EC50 ([1]; mt2) | IC50 [2]
COc1ccc(N2C(=O)/C(=C/c3cc(C)n(-c4cccc(-c5nnn[nH]5)c4)c3C)SC2=S)cc1 | 47.9 µM | 9.2 µM | 1.8 | 87 µM | – | –
Cc1cc(C=C(C#N)C#N)c(C)n1-c1cccc(-c2nnn[nH]2)c1 | – | – | – | > 400 µM | Not Active | Not Active
Cc1cc(/C=C/[N+](=O)[O-])c(C)n1-c1cccc(-c2nnn[nH]2)c1 | 29.3 µM | – | 2.7 | 78.8 µM | – | Not Active
CCOC(=O)/C(C#N)=C/c1cc(C)n(-c2cccc(-c3nnn[nH]3)c2)c1C | 18 µM | – | 4.3 | 76.8 µM | – | Not Active
CCOC(=O)C(=Cc1cc(C)n(-c2cccc(-c3nnn[nH]3)c2)c1C)C(=O)OCC | 17.2 µM | 12.1 µM | 4.5 | 77.4 µM | – | –
Cc1cc(/C=C2\SC(=S)N(c3ccccc3)C2=O)c(C)n1-c1cccc(-c2nnn[nH]2)c1 | 3.2 µM | 4.4 µM | 19 | 61 µM | – | –
COc1cccc(N2C(=O)/C(=C/c3cc(C)n(-c4cccc(-c5nnn[nH]5)c4)c3C)SC2=S)c1 | 6 µM | 3.1 µM | 6.8 | 40.6 µM | – | –
Cc1cc(/C=C2\SC(=S)N(c3cccc(C(F)(F)F)c3)C2=O)c(C)n1-c1cccc(-c2nnn[nH]2)c1 | 6.8 µM | – | 2.3 | 15.8 µM | – | Not Active
Cc1cc(/C=C2\SC(=S)N(c3cccc(O)c3)C2=O)c(C)n1-c1cccc(-c2nnn[nH]2)c1 | 6.3 µM | 7.7 µM | 5.7 | 35.6 µM | – | –
Cc1cc(/C=C2\SC(=S)N(c3cccc(Br)c3)C2=O)c(C)n1-c1cccc(-c2nnn[nH]2)c1 | 9.8 µM | – | 2.3 | 22.6 µM | – | Not Active
Cc1cc(/C=C2\SC(=S)N(c3cccc([N+](=O)[O-])c3)C2=O)c(C)n1-c1cccc(-c2nnn[nH]2)c1 | 23.9 µM | 3.2 µM | 3.2 | 77 µM | – | –
Cc1cc(/C=C2\SC(=S)N(c3ccc(C(F)(F)F)cc3)C2=O)c(C)n1-c1cccc(-c2nnn[nH]2)c1 | 13.1 µM | 2.7 µM | 2.1 | 27.1 µM | – | –
Cc1cc(/C=C2\SC(=S)N(c3ccc(O)cc3)C2=O)c(C)n1-c1cccc(-c2nnn[nH]2)c1 | 25.7 µM | 20.6 µM | 1.8 | 45.6 µM | – | –
Cc1cc(/C=C2\SC(=S)N(c3ccc(Br)cc3)C2=O)c(C)n1-c1cccc(-c2nnn[nH]2)c1 | 2.2 µM | 4.6 µM | 21 | 46.8 µM | – | –
Cc1cc(/C=C2\SC(=S)N(Cc3ccccc3)C2=O)c(C)n1-c1cccc(-c2nnn[nH]2)c1 | 12.3 µM | 12.7 µM | 12 | 150 µM | – | –
Cc1cc(/C=C2\SC(=S)N(CCc3ccccc3)C2=O)c(C)n1-c1cccc(-c2nnn[nH]2)c1 | 4.1 µM | 28.1 µM | 11 | 45.7 µM | – | –
COc1ccc(N2C(=O)N/C(=C\c3cc(C)n(-c4cccc(-c5nnn[nH]5)c4)c3C)C2=O)cc1 | 51.6 µM | 22.6 µM | 2 | 101 µM | – | –
Cc1cc(/C=C2\NC(=O)N(c3cccc(C(F)(F)F)c3)C2=O)c(C)n1-c1cccc(-c2nnn[nH]2)c1 | 48.9 µM | 41.6 µM | 1.6 | 76.5 µM | – | –
O=C(O)c1cc(-n2cccc2)ccc1Cl | – | 58.7 µM | – | – | – | –
Cc1ccc(C)n1-c1cccc(-c2nnn[nH]2)c1 | – | 25.6 µM | 32 | – | – | –

From ChEMBL document CHEMBL1914351, “Design, synthesis and biological evaluation of 3-substituted 2,5-dimethyl-N-(3-(1H-tetrazol-5-yl)phenyl)pyrroles as novel potential HIV-1 gp41 inhibitors” (Bioorg Med Chem, 2011)
